Publication PMC5508592 (The New England journal of medicine, 2016)
Read-outs that look alike come from different tables or passages of the source.

Legend:
[1] = tested on: DhhCre;Nf1fl/fl model of neurofibromatosis type 1–related neurofibromas; conditions: cited from earlier work
[2] = format: in vivo
[3] = tested on: neurofibromatosis type 1–related plexiform neurofibromas; experiment: Response evaluation by volumetric MRI analysis of plexiform neurofibroma volume; format: in vivo, human
[4] = tested on: plexiform neurofibroma–related complications; experiment: Anecdotal report of amelioration of complications of plexiform neurofibroma; format: in vivo, human
[5] = Plasma pharmacokinetics of selumetinib in patients during cycle 1; format: in vivo, human
Summary of the method: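 Pediatric patients who consented received oral test compound capsules every 12 h, continuously in 28-day cycles, at 20, 25 or 30 mg per square meter (nomogram by body-surface area). Plasma was sampled in cycle 1 on day 1 before dosing and 0.5, 1, 2, 3, 5, 8, 10–12, 24 and 30–36 h after, and on day 27 before dosing. Parent and N-desmethyl metabolite were assayed; noncompartmental PK analysis.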

[6] = tested on: phosphorylated extracellular signal-regulated kinase (ERK); experiment: Pharmacodynamics in mouse tumor samples; conditions: in vivo
[7] = children with low-grade gliomas; cited from earlier work
plexiform neurofibromas = conditions: 4 of 83 patients; phase 2 trial; cited from earlier work
[8] = 20-mg group, 7 patients with condition at baseline
[9] = 25-mg group, 3 patients with condition at baseline
[10] = 30-mg group, 3 patients with condition at baseline

For O=C(NOC[C@H](O)CO)c1ccc(F)c(F)c1Nc1ccc(I)cc1F [PD0325901], the “Effect on neurofibroma volume” value [1] is given as “tumor shrinkage in the majority of mice”.

For Cn1cnc2c(F)c(Nc3ccc(Br)cc3Cl)c(C(=O)NOCCO)cc21 [selumetinib], the “Tolerability of 30 mg per square meter relative to maximum tolerated dose” value ([2]; 30 mg per square meter twice daily) was “exceeded the maximum tolerated dose”, the Maximum tolerated dose ([2]; children, oral, every 12 hours, continuous dosing in 28-day cycles, approximately 60% of the recommended adult dose) was 25 mg per square meter and the “Dose-limiting toxic effect: cellulitis” value ([2]; human, in vivo) was “Grade 3 (2 patients)”. The “Dose-limiting toxic effect: decreased left ventricular ejection fraction” value ([2]; human, in vivo) was “Grade 3 (1 patient)”, the “Dose-limiting toxic effect: rash” value ([2]; human, in vivo) was “Grade 3 (1 patient)” and the “Dose-limiting toxic effect: urticaria” value ([2]; human, in vivo) was “Grade 3 (1 patient)”. The “Dose-limiting toxic effects in later cycles: cellulitis” value ([2]; human, in vivo) was 1 patient, the “Dose-limiting toxic effects in later cycles: creatine kinase elevation” value ([2]; human, in vivo) was 4 patients and the “Dose-limiting toxic effects in later cycles: oral mucositis” value ([2]; human, in vivo) was 3 patients. The “Left ventricular ejection fraction after decrease” value ([2]; human, in vivo) was 50%, the Serial ophthalmologic examinations ([2]; human, in vivo) was “no abnormalities, with the exception of a grade 1 asymptomatic cataract at cycle 16 in 1 patient” and the “Severity of most selumetinib-related adverse events” value ([2]; human, in vivo) was “mild (grade 1)”. The “Treatment stopped because of dose-limiting toxic effects” value ([2]; human, in vivo) was 1, the “Effect on height or weight” value ([2]; in vivo) was “No measurable effect” and the “Reversibility of dose-limiting toxic effects” value ([2]; in vivo) was “reversible”. The “Partial response, documented progressive disease at enrollment” value ([3]; 5 of 9 patients) was 56%, the “Partial response, no previous volumetric data available at enrollment” value ([3]; 6 of 7 patients) was 86% and the “Median time free of progression” value ([3]; 9 patients with confirmed tumor growth before enrollment, range, 23 to 46) was 26 cycles. For the same compound, the Confirmed partial response ([3]; 17 of the 24 patients, tumor volume decrease from baseline ≥20%) was 71%, the “Median best response (range)” value ([3]; 20-mg group (N = 12)) was −31 (−6 to −47) % volume change from baseline and the “Median time to best response (range)” value ([3]; 20-mg group (N = 12)) was 22 (5 to 42) mo. For the same compound, the Partial response ([3]; 20-mg group (N = 12), tumor volume decrease from baseline ≥20% for at least 4 weeks) was 9 (75) no. (%), the “No. with response, insufficient information on progression status at entry” value (“No. with response … at entry” below) ([3]; 20-mg group, of 4 patients) was 3 and the “No. with response, nonprogressive disease at trial entry” value ([3]; 20-mg group, of 4 patients) was 4. For the same compound, the “No. with response, progressive disease at trial entry” value ([3]; 20-mg group, of 4 patients) was 2, the “Median best response (range)” value ([3]; 25-mg group (N = 6)) was −34 (−16 to −44) % volume change from baseline and the “Median time to best response (range)” value ([3]; 25-mg group (N = 6)) was 18 (9 to 22) mo. The Partial response ([3]; 25-mg group (N = 6), tumor volume decrease ≥20%) was 5 (83) no. (%), the “No. with response … at entry” value ([3]; 25-mg group, of 2 patients) was 2 and the “No. with response, progressive disease at trial entry” value ([3]; 25-mg group, of 4 patients) was 3. The “Median best response (range)” value ([3]; 30-mg group (N = 6)) was −19 (−13 to −34) % volume change from baseline, the “Median time to best response (range)” value ([3]; 30-mg group (N = 6)) was 8 (5 to 24) mo and the Partial response ([3]; 30-mg group (N = 6), tumor volume decrease ≥20%) was 3 (50) no. (%). For the same compound, the “No. with response … at entry” value ([3]; 30-mg group, of 1 patient) was 1, the “No. with response, progressive disease at trial entry” value ([3]; 30-mg group, of 1 patient) was 0 and the “No. with response, nonprogressive disease at trial entry” value ([3]; 30-mg group, of 4 patients) was 2. The “Tumor volume reduction since reinitiation at a reduced dose” value ([3]; Patient 7 (30-mg group)) was 25%, the “Increase in plexiform neurofibroma volume from baseline after drug interruption” value ([3]; Patient 7 (30-mg group), when selumetinib was restarted) was 9.6% and the “Median change from baseline in plexiform neurofibroma volume (best response)” value ([3]; all 24 patients) was −31%. The “Range of change from baseline in plexiform neurofibroma volume (best response)” value ([3]; all 24 patients) was −5.8 to −47%, the “Median time to maximum response” value ([3]; all patients, range, 5 to 42) was 20 cycles and the “Partial response, tumors assessed as stable at enrollment” value ([3]; in vivo) was 2 of 2. The “Patients with partial response who maintain their response status to date” value ([3]; in vivo) was 15 of the 17, the “Median duration of partial response” value ([3]; range, 6 to 42) was 23 cycles and the “Disease progression (tumor volume increase from baseline of ≥20%)” value ([3]; to date) was “No patients have had disease progression”. The “Motor dysfunction: no. of patients with improvement” value (“Motor dysfunction: no. of patients” below) ([4]; 20-mg group, 3 patients with condition at baseline) was 2, the “Disfigurement: no. of patients with improvement” value (“Disfigurement: no. of patients” below) [4, 8] was 2 and the “Pain: no. of patients with improvement” value [4, 8] was 4. The “Motor dysfunction: no. of patients” value [4, 9] was 3, the “Pain: no. of patients with improvement” value [4, 9] was 3 and the “Disfigurement: no. of patients” value ([4]; 25-mg group, 6 patients with condition at baseline) was 3. For the same compound, the “Motor dysfunction: no. of patients” value [4, 10] was 0, the “Pain: no. of patients with improvement” value [4, 10] was 1 and the “Disfigurement: no. of patients” value ([4]; 30-mg group, 5 patients with condition at baseline) was 0. For the same compound, the “Drug exposure with increasing dose” value ([5]; 20 to 30 mg per square meter) was “less than dose-proportional”, the “Selumetinib plasma concentrations versus N-desmethyl metabolite” value ([5]; plasma) was “exceeded those of the N-desmethyl metabolite at all time points” and the Absorption ([5]; plasma, cycle 1, 18 patients) was “absorbed rapidly”. For the same compound, the “Phosphorylated ERK in mouse tumor samples” value [6] was “transient decrease” and the Maximum tolerated dose [7] was 25 mg per square meter.

For pegylated interferon alfa-2b, the “Patients with tumor volume decrease from baseline of at least 20%” value (plexiform neurofibromas) is listed as 5%.
